From ChEMBL document CHEMBL4616723, “Discovery of Antibacterials That Inhibit Bacterial RNA Polymerase Interactions with Sigma Factors” (J Med Chem, 2020)
In brackets after ≈: the same amount, converted by molar mass. Activity calls are given as the source filed them. The calls are words filed in the database; no cut-off is given here.

Columns and labels:
Enterococcus faecalis = assay: Antibacterial activity against Enterococcus faecalis ATCC 19433 after 20 hrs by CLSI based-broth microdilution method; format: functional; details: ATCC 19433, 20 h
Staphylococcus aureus [1] = assay: Antibacterial activity against Staphylococcus aureus ATCC 25923 after 20 hrs by CLSI based-broth microdilution method; format: functional; details: ATCC 25923, 20 h
Staphylococcus aureus [2] = assay: Antibacterial activity against Staphylococcus aureus ATCC 29213 after 20 hrs by CLSI based-broth microdilution method; format: functional; details: ATCC 29213, 20 h
[3] = system: Staphylococcus epidermidis; assay: Antibacterial activity against Staphylococcus epidermidis ATCC 12228 after 20 hrs by CLSI based-broth microdilution method; format: functional; details: ATCC 12228, 20 h
[4] = system: Staphylococcus saprophyticus; assay: Antibacterial activity against Staphylococcus saprophyticus ATCC 15305 after 20 hrs by CLSI based-broth microdilution method; format: functional; details: subsp. saprophyticus ATCC 15305, 20 h
Streptococcus pyogenes = assay: Antibacterial activity against Streptococcus pyogenes ATCC 19615 after 20 hrs by CLSI based-broth microdilution method; format: functional; details: ATCC 19615, 20 h
Streptococcus agalactiae = assay: Antibacterial activity against Streptococcus agalactiae ATCC 12386 after 20 hrs by CLSI based-broth microdilution method; format: functional; details: ATCC 12386, 20 h
HepG2 = assay: Cytotoxicity against human HepG2 cells after 48 to 72 hrs by MTT assay; format: cell-based
A549 = assay: Cytotoxicity against human A549 cells after 48 to 72 hrs by MTT assay; format: cell-based
[5] = Therapeutic index, ratio of CC50 for human HepG2 cells to MIC for Streptococcus pneumoniae ATCC 49619; format: toxicity; details: read-out: TI
[6] = Therapeutic index, ratio of CC50 for human A549 cells to MIC for Streptococcus pneumoniae ATCC 49619; format: toxicity; details: read-out: TI
[7] = Haemolytic activity in human erythrocytes at 0.1 to 10 ug/ml relative to control; format: ADME, cell-based, Erythrocyte; details: read-out: Activity
Method in brief: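 Human erythrocytes washed in 150 mM NaCl, resuspended in PBS pH 7.4 (2% blood); compound at final 0.1, 1 and 10 μg/mL (0.5% DMSO) for 45 min at 37 °C, n = 6; spun at 500g, 4 °C; supernatant absorbance read at 540 nm; 1% Triton X-100 as positive and PBS as negative control; % lysis calculated.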

[8] = Inhibition of N-terminal SmBiT-fused Bacillus subtilis RNAP subunit beta' CH region expressed in Escherichia coli BL21(DE3)pLysS interaction with C- terminal LgBiT-fused Bacillus subtilis RNA polymerase sigma factor SigA expressed in Escherichia coli BL21(DE3)pLysS preincubated for 10 mins followed by RNA polymerase sigma factor SigA addition and measured after 10 mins by nano-glo luciferase assay
Method in brief: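 Split-luciferase complementation in PBS: N-SmBiT-CH (2.5 μM stock) mixed with compound at desired concentrations, 10 min at 37 °C. C-LgBiT-σA (2.5 μM stock) then added, another 10 min at 37 °C. Equal volume of Nano-Glo substrate added and luminescence read. No-drug control included. Run in triplicate with technical repeats.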

Klebsiella pneumoniae = assay: Antibacterial activity against Klebsiella pneumoniae ATCC 700603 after 20 hrs by CLSI based-broth microdilution method; format: functional; details: ATCC 700603, 20 h
Acinetobacter baumannii = assay: Antibacterial activity against Acinetobacter baumannii ATCC 19606 after 20 hrs by CLSI based-broth microdilution method; format: functional; details: ATCC 19606 = CIP 70.34 = JCM 6841, 20 h
Pseudomonas aeruginosa = assay: Antibacterial activity against Pseudomonas aeruginosa ATCC 27853 after 20 hrs by CLSI based-broth microdilution method; format: functional; details: ATCC 27853, 20 h
Enterobacter cloacae = assay: Antibacterial activity against Enterobacter cloacae ATCC 13047 after 20 hrs by CLSI based-broth microdilution method; format: functional; details: subsp. cloacae ATCC 13047, 20 h
Escherichia coli = assay: Antibacterial activity against Escherichia coli ATCC 25922 after 20 hrs by CLSI based-broth microdilution method; format: functional; details: ATCC 25922, 20 h
Streptococcus pneumoniae [9] = assay: Antibacterial activity against Streptococcus pneumoniae ATCC 49619 after 16 to 20 hrs by CLSI based-broth microdilution method; format: functional
[10] = Apparent permeability across apical to basolateral membrane in human Caco2 cells at 10 ug/ml by LC-MS/MS analysis; format: ADME, cell-based; details: Caco-2
Method in brief: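 Caco-2 monolayers grown 21–28 days on Transwell polycarbonate membranes, TEER ≥165 Ω cm2; preincubated 20 min at 37 °C in transport buffer; apical-to-basolateral transport only, pH 7.4 on both sides; receiver sampled over time under sink conditions; concentrations measured by LC–MS/MS.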

Streptococcus pneumoniae [11] = assay: Antibacterial activity against Streptococcus pneumoniae ATCC 49619 after 20 hrs by CLSI based-broth microdilution method; format: functional; details: ATCC 49619, 20 h
Streptococcus pneumoniae [12] = assay: Antibacterial activity against Streptococcus pneumoniae ATCC 49619 assessed as reduction in pneumolysin release at 0.25 to 0.5 times MIC incubated for 16 to 20 hrs by Western blot analysis; format: functional, organism-based
Method in brief: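 Overnight static culture in brain–heart infusion broth, with or without serially diluted compound; rifampicin and ceftriaxone controls at twofold dilutions from 2 to 0.002 μg/mL; untreated control. […] Western blot probed with rabbit polyclonal anti-pneumolysin (1:1000) and HRP anti-rabbit secondary, ECL chemiluminescence; band intensity normalized to untreated control.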

Row | Structure (SMILES) | MIC (Enterococcus faecalis) [µg/mL] | MIC (Staphylococcus aureus [1]) [µg/mL] | MIC (Staphylococcus aureus [2]) [µg/mL] | MIC [3] [µg/mL] | MIC [4] [µg/mL] | MIC (Streptococcus pyogenes) [µg/mL] | MIC (Streptococcus agalactiae) [µg/mL] | IC50 [8] [µM] | MIC (Klebsiella pneumoniae) [µg/mL] | MIC (Acinetobacter baumannii) [µg/mL] | MIC (Pseudomonas aeruginosa) [µg/mL] | MIC (Enterobacter cloacae) [µg/mL] | MIC (Escherichia coli) [µg/mL] | MIC (Streptococcus pneumoniae [11]) [µg/mL] | other results
1 | O=C(O)c1ccc(Cl)c(NCc2ccc(Sc3ccc(Cl)c(Cl)c3)c([N+](=O)[O-])c2)c1 | 4 (≈ 8.27 µM) | 8 (≈ 16.5 µM) | 8 (≈ 16.5 µM) | 4 (≈ 8.27 µM) | 4 (≈ 8.27 µM) | 4 (≈ 8.27 µM) | 4 (≈ 8.27 µM) | 15 | > 256 | > 256 | > 256 | > 256 | > 256 | – | CC50 (HepG2): 110 µM; CC50 (A549): 116 µM; selectivity ratio [5]: 27; selectivity ratio [6]: 28; hemolysis [7]: < 10%
2 | Nc1cc(Cl)ccc1Sc1ccc(C(=O)c2ccccc2C(=O)O)cc1[N+](=O)[O-] | – | – | – | – | – | – | – | – | > 256 | > 256 | > 256 | > 256 | > 256 | – | MIC (Streptococcus pneumoniae [9]): 64 µg/mL (≈ 149 µM)
3 | Nc1ccccc1Sc1ccc(C(=O)c2ccccc2C(=O)O)cc1[N+](=O)[O-] | 256 (≈ 649 µM) | > 256 | > 256 | > 256 | 256 (≈ 649 µM) | 256 (≈ 649 µM) | > 256 | – | > 256 | > 256 | > 256 | > 256 | > 256 | – | –
4 | Nc1cccc(Sc2ccc(C(=O)c3ccccc3C(=O)O)cc2[N+](=O)[O-])c1 | – | – | – | – | – | – | – | – | > 256 | > 256 | > 256 | > 256 | > 256 | – | MIC (Streptococcus pneumoniae [9]): 64 µg/mL (≈ 162 µM)
5 | O=C(O)c1ccccc1NCc1ccc(Sc2ccc(Cl)c(Cl)c2)c([N+](=O)[O-])c1 | 8 (≈ 17.8 µM) | 8 (≈ 17.8 µM) | 4 (≈ 8.9 µM) | 4 (≈ 8.9 µM) | 4 (≈ 8.9 µM) | 4 (≈ 8.9 µM) | 4 (≈ 8.9 µM) | 11.6 | > 256 | > 256 | > 256 | > 256 | > 256 | – | CC50 (HepG2): 170 µM; CC50 (A549): 252 µM; selectivity ratio [5]: 38; selectivity ratio [6]: 57; hemolysis [7]: < 10%; Papp A→B at 10 ug/ml [10]: 36.2 ×10⁻⁶ cm/s
6 | Nc1ccccc1Sc1ccc(C(=O)Nc2ccc(C(=O)O)cc2)cc1[N+](=O)[O-] | – | – | – | – | – | – | – | 97 | > 256 | > 256 | > 256 | > 256 | > 256 | 256 (≈ 625 µM) | –
7 | CO[C@H]1/C=C/O[C@@]2(C)Oc3c(C)c(O)c4c(O)c(c(/C=N/N5CCN(C)CC5)c(O)c4c3C2=O)NC(=O)/C(C)=C\C=C\[C@H](C)[C@H](O)[C@@H](C)[C@@H](O)[C@@H](C)[C@H](OC(C)=O)[C@@H]1C [RIFAMPIN] | 4 (≈ 4.86 µM) | 0.01 (≈ 0.0122 µM) | 0.03 (≈ 0.0365 µM) | 0.03 (≈ 0.0365 µM) | 0.03 (≈ 0.0365 µM) | 0.03 (≈ 0.0365 µM) | 0.03 (≈ 0.0365 µM) | – | – | – | – | – | – | 0.0625 (≈ 0.0759 µM) | Activity (Streptococcus pneumoniae [12]): Active
8 | CN[C@H](CC(C)C)C(=O)N[C@H]1C(=O)N[C@@H](CC(N)=O)C(=O)N[C@H]2C(=O)N[C@H]3C(=O)N[C@H](C(=O)N[C@H](C(=O)O)c4cc(O)cc(O)c4-c4cc3ccc4O)[C@H](O)c3ccc(c(Cl)c3)Oc3cc2cc(c3O[C@@H]2O[C@H](CO)[C@@H](O)[C@H](O)[C@H]2O[C@H]2C[C@](C)(N)[C@H](O)[C@H](C)O2)Oc2ccc(cc2Cl)[C@H]1O [VANCOMYCIN] | 1 (≈ 0.69 µM) | – | – | – | 1 (≈ 0.69 µM) | 1 (≈ 0.69 µM) | 1 (≈ 0.69 µM) | – | – | – | – | – | – | 1 (≈ 0.69 µM) | –
